According to ChEMBL document CHEMBL2086289, “Anti-HIV activity of semisynthetic derivatives of andrographolide and computational study of HIV-1 gp120 protein binding” (Eur J Med Chem, 2012):
The source made the active and inactive calls. The rule behind the calls is not given here.

Assays:
[1] = Therapeutic index, ratio of CC50 for human TZM-bl cells to IC50 for HIV1; assay type: cell-based; conditions: read-out: Ratio CC50/IC50
Outline: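 Ratio of CC50 from the 48 h MTT assay in TZM-bl cells to IC50 from the NL4.3 luciferase infectivity assay in TZM-bl cells.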

[2] = test system: Human immunodeficiency virus 1; experiment: Antiviral activity against HIV1 in human TZM-bl cells assessed as viral infectivity by luciferase assay; assay type: functional, organism-based; conditions: Human immunodeficiency virus 1, TZM-bl
Outline: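 TZM-bl cells seeded at 4.0 × 10⁴/well and held overnight. CXCR4-tropic HIV-1 NL4.3 (MOI 0.05) was pre-incubated with compound or solvent for 1 h at 37 °C, then added in duplicate for 4 h and washed off. Cells got fresh medium with compound for 48 h, then lysis and luciferase chemiluminescence. AZT served as positive control. IC50 is the concentration giving 50% inhibition of infection versus infected untreated cells.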

[3] = Cytotoxicity against human TZM-bl cells after 48 hrs by MTT assay; assay type: cell-based
Outline: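 TZM-bl cells seeded at 6.0 × 10³/well and incubated 24 h at 37 °C, 5% CO₂. They were then exposed to four compound concentrations (4, 20, 100, 500) or solvent for 48 h. MTT was added for 4 h at 37 °C, followed by overnight solubilization in SDS/DMF/PBS. Absorbance read at 570 nm with a 690 nm reference. Viability was scored relative to untreated cells, and CC50 came from nonlinear curve fitting.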

[4] = test system: Human immunodeficiency virus 1; experiment: Antiviral activity against HIV1 assessed as inhibition of syncytia formation; assay type: functional, organism-based
[5] = molecular target: Human immunodeficiency virus type 1 reverse transcriptase (Human immunodeficiency virus 1) (UniProt Q72547); experiment: Inhibition of HIV1 reverse transcriptase at 50 uM by ELISA
Outline: (§1)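 Single-concentration screens run with commercial kits per the manufacturers' protocols. RT was measured by ELISA kit, with nevirapine 1 mM as positive control. HIV-1 protease was measured by a protease assay kit, with saquinavir 1 mM as positive control.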

[6] = Inhibition of HIV1 gp120 expressed in human HL2/3 cells assessed as Hl2/3 cell fusion to compound-treated human TZM-bl cells after 48 hrs by luciferase assay; assay type: cell-based, Human immunodeficiency virus 1
Outline: (§2)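 Either HL2/3 cells (HeLa-derived, expressing HIV-1 HxB2 Env plus Tat, Gag, Rev and Nef; G418-maintained) or TZM-bl cells were pre-treated with compound, then washed. Treated cells were co-cultured with the untreated partner line at 1:1 (1.0 × 10⁵ cells/well) for 48 h at 37 °C, 5% CO₂. Luciferase activity was measured and inhibition scored relative to no-compound co-cultures, with Bicyclam as reference. IC50 is the concentration giving 50% inhibition of luciferase expression.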

TZM-bl = experiment: (§3) Inhibition of HIV1 gp120 expressed in human HL2/3 cells assessed as compound-treated HL2/3 cell fusion to human TZM-bl cells after 48 hrs by luciferase assay; assay type: cell-based; conditions: Human immunodeficiency virus 1; outline: as §2
[7] = as §3; assay type: cell-based, Human immunodeficiency virus 1; outline: as §2
[8] = molecular target: Protease (Human immunodeficiency virus 1) (UniProt Q9YQ12); experiment: Inhibition of HIV1 protease at 50 uM by ELISA; outline: as §1
Protease (Human immunodeficiency virus 1), sequence (Q9YQ12 as listed by the source): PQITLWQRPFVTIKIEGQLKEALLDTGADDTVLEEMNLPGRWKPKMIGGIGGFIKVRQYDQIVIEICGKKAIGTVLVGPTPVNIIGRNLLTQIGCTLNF

[9] = Human immunodeficiency virus 1, TZM-bl, 48 h, read-out: IC50

C=C1CC[C@@H]2[C@]3(C)COC(c4ccc(Cl)cc4)O[C@@H]3CC[C@@]2(C)[C@@H]1C/C=C1/C(=O)OC[C@H]1O (some centres not stated)
selectivity ratio [1]: 44
IC50 ([2]; read-out: IC50): 9.94 µM
IC50 ([2]; read-out: pIC50 (converted)): 10 µM
CC50 at 48 h [3]: 440 µM

C=C1CC[C@@H]2[C@]3(C)COC(c4cccc([N+](=O)[O-])c4)O[C@@H]3CC[C@@]2(C)[C@@H]1C/C=C1/C(=O)OC[C@H]1O (some centres not stated)
selectivity ratio [1]: 1460
inhibition [4]: Active
IC50 ([2]; read-out: IC50): 0.51 µM
IC50 ([2]; read-out: pIC50 (converted)): 0.513 µM
inhibition [5]: inactive
IC50 ([6]; tzm-bl): Not Active
inhibition (TZM-bl): Dose-dependent effect
IC50 [7, 9]: 1.6 µM
inhibition [8]: inactive
CC50 at 48 h [3]: 745 µM

C=C1CC[C@@H]2[C@]3(C)COC(c4ccc(O)cc4)O[C@@H]3CC[C@@]2(C)[C@@H]1C/C=C1/C(=O)OC[C@H]1O (some centres not stated)
selectivity ratio [1]: 24
IC50 ([2]; read-out: IC50): 2.1 µM
IC50 ([2]; read-out: pIC50 (converted)): 2.09 µM
CC50 at 48 h [3]: 50 µM

C=C1CC[C@@H]2[C@](C)(CO)[C@H](O)CC[C@@]2(C)[C@@H]1C/C=C1/C(=O)OC[C@H]1O [ANDROGRAPHOLIDE]
selectivity ratio [1]: 2880
inhibition [4]: Active
IC50 ([2]; read-out: IC50): 0.59 µM
IC50 ([2]; read-out: pIC50 (converted)): 0.589 µM
inhibition [5]: inactive
IC50 ([6]; tzm-bl): Not Active
inhibition (TZM-bl): Dose-dependent effect
IC50 [7, 9]: 1.7 µM
inhibition [8]: inactive
CC50 at 48 h [3]: 1700 µM

C=C1CC[C@@H]2[C@](C)(CO)[C@H](O)CC[C@@]2(C)[C@@H]1C/C=C1/C(=O)OC[C@H]1OC(=O)c1ccc(Cl)nc1Cl
selectivity ratio [1]: 12500
inhibition [4]: Active
IC50 ([2]; read-out: IC50): 0.83 µM
IC50 ([2]; read-out: pIC50 (converted)): 0.832 µM
inhibition [5]: inactive
IC50 ([6]; tzm-bl): Not Active
inhibition (TZM-bl): Dose-dependent effect
IC50 [7, 9]: 1.1 µM
inhibition [8]: inactive
CC50 at 48 h [3]: 10400 µM

C=C1CC[C@@H]2[C@]3(C)COC(c4ccc(O)c(OC)c4)O[C@@H]3CC[C@@]2(C)[C@@H]1C/C=C1/C(=O)OC[C@H]1O (some centres not stated)
selectivity ratio [1]: 10
IC50 ([2]; read-out: IC50): 6.09 µM
IC50 ([2]; read-out: pIC50 (converted)): 6.03 µM
CC50 at 48 h [3]: 59 µM

C=C1CC[C@@H]2[C@]3(C)COC(c4ccc5c(c4)OCO5)O[C@@H]3CC[C@@]2(C)[C@@H]1C/C=C1/C(=O)OC[C@H]1O (some centres not stated)
selectivity ratio [1]: 599
IC50 ([2]; read-out: IC50): 2.75 µM
IC50 ([2]; read-out: pIC50 (converted)): 2.75 µM
CC50 at 48 h [3]: 1650 µM

Br.c1cc(CN2CCCNCCNCCCNCC2)ccc1CN1CCCNCCNCCCNCC1
IC50 [6, 9]: 1.6 µM
IC50 ([7]; tzm-bl): Not Active

C=C1CC[C@@H]2[C@](C)(CO)[C@H](O)CC[C@@]2(C)[C@@H]1C/C=C1/C(=O)OC[C@H]1OC(=O)c1ccccc1O
selectivity ratio [1]: 12
IC50 ([2]; read-out: IC50): 84.2 µM
IC50 ([2]; read-out: pIC50 (converted)): 85.1 µM
CC50 at 48 h [3]: 1080 µM

C=C1CC[C@@H]2[C@](C)(COC(=O)NS(=O)(=O)c3ccc(C)cc3)[C@H](O)CC[C@@]2(C)[C@@H]1C/C=C1/C(=O)OC[C@H]1O
selectivity ratio [1]: 978
IC50 ([2]; read-out: IC50): 2.08 µM
IC50 ([2]; read-out: pIC50 (converted)): 2.09 µM
CC50 at 48 h [3]: 2040 µM

C=C1CC[C@@H]2[C@]3(C)COC(c4ccc(O)cc4O)O[C@@H]3CC[C@@]2(C)[C@@H]1C/C=C1/C(=O)OC[C@H]1O (some centres not stated)
selectivity ratio [1]: 164
IC50 ([2]; read-out: IC50): 1.09 µM
IC50 ([2]; read-out: pIC50 (converted)): 1.1 µM
CC50 at 48 h [3]: 179 µM

C=C(C)[C@@H]1CC[C@]2(C(=O)NCCCCCCCC(=O)N[C@@H](CC(C)C)[C@H](O)CC(=O)O)CC[C@]3(C)[C@H](CC[C@@H]4[C@@]5(C)CC[C@H](O)C(C)(C)[C@@H]5CC[C@]43C)[C@@H]12
IC50 ([2]; read-out: IC50): 0.1 µM
IC50 ([2]; read-out: pIC50 (converted)): 0.1 µM
